ChEMBL document CHEMBL2417457, “Octahydropyrrolo[3,4-c]pyrrole negative allosteric modulators of mGlu1” (Bioorg Med Chem Lett, 2013)
The source made the active and inactive calls. No cut-off for these calls is given here.

Assays:
Plasma = assay: Fraction unbound in rat plasma; format: ADME, cell-free
Procedure, shortened: (§1)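 Unbound fraction was determined by equilibrium dialysis against rat plasma or rat brain homogenate.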

[1] = target: T1, Metabotropic glutamate receptor 1 (Homo sapiens, UniProt Q13255); assay: Negative allosteric modulation of human mGlu1 receptor expressed in HEK293A TREx cells assessed as calcium flux at 30 uM after 45 mins relative to glutamate; format: functional, cell-based; details: HEK293-A
Procedure, shortened: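 Tetracycline-induced HEK293A TREx cells expressing human mGlu1 were loaded with Fluo-4 for Ca2+ flux. Test compound was given at 30 μM. Response amplitude is expressed as a percentage of the maximal response to 100 μM glutamate, averaged over n ≥ 3.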
Target sequence in this assay (Q13255 19-1194 limits assumed): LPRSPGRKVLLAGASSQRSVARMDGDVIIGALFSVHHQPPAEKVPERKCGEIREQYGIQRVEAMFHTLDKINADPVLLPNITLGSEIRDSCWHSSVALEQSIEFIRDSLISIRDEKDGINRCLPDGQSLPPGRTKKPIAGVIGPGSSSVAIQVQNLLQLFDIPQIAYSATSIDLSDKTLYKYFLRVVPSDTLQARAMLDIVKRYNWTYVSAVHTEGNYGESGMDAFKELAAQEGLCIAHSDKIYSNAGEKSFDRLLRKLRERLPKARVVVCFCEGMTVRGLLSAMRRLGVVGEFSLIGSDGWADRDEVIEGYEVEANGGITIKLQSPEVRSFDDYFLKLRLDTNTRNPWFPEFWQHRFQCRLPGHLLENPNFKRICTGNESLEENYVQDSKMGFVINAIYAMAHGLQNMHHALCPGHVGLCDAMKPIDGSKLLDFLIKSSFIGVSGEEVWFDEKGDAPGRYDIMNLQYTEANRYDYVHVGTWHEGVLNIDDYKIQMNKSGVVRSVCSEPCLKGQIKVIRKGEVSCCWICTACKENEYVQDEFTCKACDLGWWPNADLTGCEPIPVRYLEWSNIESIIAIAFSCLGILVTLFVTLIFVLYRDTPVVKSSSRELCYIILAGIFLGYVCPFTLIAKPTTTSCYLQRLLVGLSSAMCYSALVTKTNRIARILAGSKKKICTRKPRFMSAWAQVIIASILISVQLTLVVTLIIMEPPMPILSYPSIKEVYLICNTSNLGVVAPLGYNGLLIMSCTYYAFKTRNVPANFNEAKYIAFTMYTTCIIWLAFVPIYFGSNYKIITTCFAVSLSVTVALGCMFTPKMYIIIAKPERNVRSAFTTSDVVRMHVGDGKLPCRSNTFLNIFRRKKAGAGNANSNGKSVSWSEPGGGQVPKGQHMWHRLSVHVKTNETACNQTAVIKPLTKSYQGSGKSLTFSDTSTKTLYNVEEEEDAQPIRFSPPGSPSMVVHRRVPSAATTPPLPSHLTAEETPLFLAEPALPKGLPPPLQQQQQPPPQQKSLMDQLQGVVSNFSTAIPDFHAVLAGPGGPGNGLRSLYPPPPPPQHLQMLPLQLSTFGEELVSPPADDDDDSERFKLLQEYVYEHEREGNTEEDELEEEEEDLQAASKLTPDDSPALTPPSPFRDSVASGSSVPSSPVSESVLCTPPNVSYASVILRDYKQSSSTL

[2] = target: T1, Metabotropic glutamate receptor 1; assay: Negative allosteric modulation of human mGlu1 receptor expressed in HEK293A TREx cells assessed as calcium flux after 45 mins; format: functional, cell-based, HEK293-A
Procedure, shortened: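 HEK293A TREx cells stably expressing human mGlu1 were induced overnight with 50 ng/mL tetracycline at 37 °C. Ten-point 1:3 compound series were added for 2.3 min, then an EC20 of glutamate, then an EC80 of glutamate 1.9 min later. Ca2+ flux was read for 1.7 min. Values are the average of n ≥ 3.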
Target sequence in this assay (Q13255 whole entry): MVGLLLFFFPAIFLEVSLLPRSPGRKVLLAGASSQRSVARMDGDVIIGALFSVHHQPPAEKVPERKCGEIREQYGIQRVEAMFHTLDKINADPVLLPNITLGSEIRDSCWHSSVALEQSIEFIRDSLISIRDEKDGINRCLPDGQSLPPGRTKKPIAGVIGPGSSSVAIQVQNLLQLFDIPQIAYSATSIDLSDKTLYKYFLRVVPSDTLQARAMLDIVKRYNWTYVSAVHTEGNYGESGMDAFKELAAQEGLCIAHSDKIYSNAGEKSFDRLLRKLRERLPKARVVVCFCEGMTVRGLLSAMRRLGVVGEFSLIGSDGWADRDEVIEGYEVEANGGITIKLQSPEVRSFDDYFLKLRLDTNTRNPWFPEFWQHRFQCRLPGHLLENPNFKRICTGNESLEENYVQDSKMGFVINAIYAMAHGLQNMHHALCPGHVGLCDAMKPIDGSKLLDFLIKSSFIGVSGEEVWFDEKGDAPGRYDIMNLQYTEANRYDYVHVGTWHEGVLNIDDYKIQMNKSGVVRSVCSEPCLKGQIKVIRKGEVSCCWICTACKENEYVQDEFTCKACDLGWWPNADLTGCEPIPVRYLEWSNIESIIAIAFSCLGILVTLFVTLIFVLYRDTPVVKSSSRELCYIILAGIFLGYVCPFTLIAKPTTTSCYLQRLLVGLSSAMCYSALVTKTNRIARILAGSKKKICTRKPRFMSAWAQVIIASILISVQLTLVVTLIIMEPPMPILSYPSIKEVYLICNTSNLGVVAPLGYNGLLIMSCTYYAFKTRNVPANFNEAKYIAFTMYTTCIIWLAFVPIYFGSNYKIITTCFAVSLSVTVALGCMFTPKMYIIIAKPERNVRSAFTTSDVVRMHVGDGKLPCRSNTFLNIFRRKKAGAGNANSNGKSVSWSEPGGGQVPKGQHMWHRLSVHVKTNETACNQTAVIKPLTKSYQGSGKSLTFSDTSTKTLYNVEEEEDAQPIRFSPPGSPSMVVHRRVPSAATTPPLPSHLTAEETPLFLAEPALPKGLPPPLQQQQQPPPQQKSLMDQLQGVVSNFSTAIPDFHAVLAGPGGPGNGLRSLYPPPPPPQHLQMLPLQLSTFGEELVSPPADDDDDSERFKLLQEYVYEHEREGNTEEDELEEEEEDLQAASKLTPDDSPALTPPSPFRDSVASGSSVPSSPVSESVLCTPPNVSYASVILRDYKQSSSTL

Cytochrome P450 2D6 = Cytochrome P450 2D6 (Homo sapiens, UniProt P10635); assay: Inhibition of CYP2D6 in human liver microsomes in presence of NADPH; format: ADME, Microsome
Cytochrome P450 1A2 = target: T2, Cytochrome P450 1A2 (Homo sapiens, UniProt P05177); assay: Inhibition of CYP1A2 in human liver microsomes in presence of NADPH; format: ADME, Microsome
T2 sequence (P05177 whole entry): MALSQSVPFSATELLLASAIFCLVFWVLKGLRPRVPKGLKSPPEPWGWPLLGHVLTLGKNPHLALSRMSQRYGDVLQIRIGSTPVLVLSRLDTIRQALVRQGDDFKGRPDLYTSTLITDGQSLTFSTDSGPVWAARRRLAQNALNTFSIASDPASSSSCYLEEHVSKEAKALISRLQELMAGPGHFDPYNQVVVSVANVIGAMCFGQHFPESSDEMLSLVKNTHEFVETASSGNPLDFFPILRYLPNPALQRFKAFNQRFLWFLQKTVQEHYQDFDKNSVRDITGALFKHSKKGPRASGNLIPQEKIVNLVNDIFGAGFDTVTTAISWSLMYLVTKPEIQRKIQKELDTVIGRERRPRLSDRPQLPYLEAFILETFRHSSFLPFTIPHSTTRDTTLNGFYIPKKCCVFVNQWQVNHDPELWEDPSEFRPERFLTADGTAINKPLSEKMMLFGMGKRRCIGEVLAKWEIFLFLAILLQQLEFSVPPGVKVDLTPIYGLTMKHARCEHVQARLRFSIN

Cytochrome P450 3A4 = Cytochrome P450 3A4 (Homo sapiens, UniProt P08684); assay: Inhibition of CYP3A4 in human liver microsomes in presence of NADPH; format: ADME, Microsome
Cytochrome P450 2C9 = Cytochrome P450 2C9 (Homo sapiens, UniProt P11712); assay: Inhibition of CYP2C9 in human liver microsomes in presence of NADPH; format: ADME, Microsome
Brain = assay: Fraction unbound in rat brain; format: ADME, tissue-based; procedure, shortened: as §1
[3] = target: Metabotropic glutamate receptor 8 (Homo sapiens) (UniProt O00222); assay: Negative allosteric modulation of mGlu8 receptor (unknown origin) by cell based assay
Procedure, shortened: (§2)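 Selectivity against other mGlu subtypes was tested in cell-based functional assays with compound at 10 μM.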

[4] = target: Metabotropic glutamate receptor 6 (Homo sapiens) (UniProt O15303); assay: Negative allosteric modulation of mGlu6 receptor (unknown origin) by cell based assay; procedure, shortened: as §2
[5] = target: Metabotropic glutamate receptor 5 (Rattus norvegicus, UniProt P31424); assay: Negative allosteric modulation of mGlu5 receptor (unknown origin) by cell based assay
[6] = target: Metabotropic glutamate receptor 4 (Homo sapiens) (UniProt Q14833); assay: Negative allosteric modulation of mGlu4 receptor (unknown origin) by cell based assay; procedure, shortened: as §2
[7] = target: Metabotropic glutamate receptor 3 (Homo sapiens) (UniProt Q14832); assay: Negative allosteric modulation of mGlu3 receptor (unknown origin) by cell based assay; procedure, shortened: as §2
[8] = target: Metabotropic glutamate receptor 2 (Homo sapiens) (UniProt Q14416); assay: Negative allosteric modulation of mGlu2 receptor (unknown origin) by cell based assay; procedure, shortened: as §2
[9] = target: T1, Metabotropic glutamate receptor 1; assay: Negative allosteric modulation of human mGlu1 receptor up to 30 uM
Target sequence in this assay (Q13255 whole entry, looked up): as the sequence (Q13255 whole entry) above

Rattus norvegicus = species: Rattus norvegicus; assay: Binding affinity to rat sodium channel site 2 by radioligand binding assay; details: concentration not given here
Procedure, shortened: (§3)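 Compound was screened at 10 μM in a commercial radioligand binding panel of 68 GPCRs, ion channels, kinases and transporters.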

[10] = target: Sigma non-opioid intracellular receptor 1 (Homo sapiens) (UniProt Q99720); assay: Binding affinity to human sigma1 receptor by radioligand binding assay; details: concentration not given here; procedure, shortened: as §3
[11] = target: T3, 5-hydroxytryptamine receptor 3A (Homo sapiens) (UniProt P46098); assay: Binding affinity to human 5HT3 receptor by radioligand binding assay; details: concentration not given here; procedure, shortened: as §3
T3 sequence (whole entry): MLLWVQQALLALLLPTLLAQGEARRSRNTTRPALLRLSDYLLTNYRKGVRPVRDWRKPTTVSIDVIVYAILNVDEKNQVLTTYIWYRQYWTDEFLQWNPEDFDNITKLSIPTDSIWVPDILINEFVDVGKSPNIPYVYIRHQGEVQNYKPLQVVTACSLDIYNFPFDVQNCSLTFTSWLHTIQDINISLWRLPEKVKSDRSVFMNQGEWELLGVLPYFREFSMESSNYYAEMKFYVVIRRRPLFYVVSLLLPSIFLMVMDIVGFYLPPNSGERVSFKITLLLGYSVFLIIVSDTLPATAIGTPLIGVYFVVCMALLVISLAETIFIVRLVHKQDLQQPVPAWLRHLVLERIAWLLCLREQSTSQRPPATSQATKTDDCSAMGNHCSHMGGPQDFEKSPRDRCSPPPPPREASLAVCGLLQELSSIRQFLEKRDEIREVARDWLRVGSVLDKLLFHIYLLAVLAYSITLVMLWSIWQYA

[12] = target: Kappa-type opioid receptor (Homo sapiens) (UniProt P41145); assay: Binding affinity to human kappa opioid receptor by radioligand binding assay; details: concentration not given here; procedure, shortened: as §3
[13] = target: Metabotropic glutamate receptor 5 (Rattus norvegicus) (UniProt P31424); assay: Negative allosteric modulation of rat mGlu5 receptor at 30 uM relative to glutamate

Chain of Cytochrome P450 3A4 (P08684 whole entry): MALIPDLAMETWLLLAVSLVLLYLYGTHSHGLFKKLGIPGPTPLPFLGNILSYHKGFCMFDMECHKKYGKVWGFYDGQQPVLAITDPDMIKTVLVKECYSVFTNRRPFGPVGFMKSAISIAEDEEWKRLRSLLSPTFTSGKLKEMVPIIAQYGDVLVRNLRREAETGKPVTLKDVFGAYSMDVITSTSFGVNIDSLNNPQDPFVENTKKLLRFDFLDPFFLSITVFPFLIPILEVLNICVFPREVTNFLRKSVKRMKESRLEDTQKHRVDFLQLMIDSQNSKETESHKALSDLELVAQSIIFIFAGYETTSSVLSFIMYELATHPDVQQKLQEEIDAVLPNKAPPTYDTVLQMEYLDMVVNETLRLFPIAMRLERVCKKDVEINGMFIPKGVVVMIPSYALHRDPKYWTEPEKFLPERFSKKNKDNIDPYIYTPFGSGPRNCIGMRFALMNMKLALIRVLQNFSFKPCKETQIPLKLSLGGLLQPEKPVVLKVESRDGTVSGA
Chain of Cytochrome P450 2D6 (P10635 whole entry): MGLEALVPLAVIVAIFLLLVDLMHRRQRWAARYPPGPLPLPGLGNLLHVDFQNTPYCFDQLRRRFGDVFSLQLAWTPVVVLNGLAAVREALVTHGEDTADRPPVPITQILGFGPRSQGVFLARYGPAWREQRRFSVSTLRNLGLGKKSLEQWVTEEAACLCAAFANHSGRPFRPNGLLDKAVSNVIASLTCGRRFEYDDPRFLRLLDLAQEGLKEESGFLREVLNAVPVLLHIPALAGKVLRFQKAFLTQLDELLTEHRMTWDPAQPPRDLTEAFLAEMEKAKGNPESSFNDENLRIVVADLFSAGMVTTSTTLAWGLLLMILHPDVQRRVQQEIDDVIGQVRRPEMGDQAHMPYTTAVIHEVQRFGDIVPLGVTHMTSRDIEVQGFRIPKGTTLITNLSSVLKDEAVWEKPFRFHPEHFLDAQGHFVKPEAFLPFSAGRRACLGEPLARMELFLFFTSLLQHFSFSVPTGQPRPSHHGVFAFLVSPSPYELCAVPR
Chain of Cytochrome P450 2C9 (P11712 whole entry): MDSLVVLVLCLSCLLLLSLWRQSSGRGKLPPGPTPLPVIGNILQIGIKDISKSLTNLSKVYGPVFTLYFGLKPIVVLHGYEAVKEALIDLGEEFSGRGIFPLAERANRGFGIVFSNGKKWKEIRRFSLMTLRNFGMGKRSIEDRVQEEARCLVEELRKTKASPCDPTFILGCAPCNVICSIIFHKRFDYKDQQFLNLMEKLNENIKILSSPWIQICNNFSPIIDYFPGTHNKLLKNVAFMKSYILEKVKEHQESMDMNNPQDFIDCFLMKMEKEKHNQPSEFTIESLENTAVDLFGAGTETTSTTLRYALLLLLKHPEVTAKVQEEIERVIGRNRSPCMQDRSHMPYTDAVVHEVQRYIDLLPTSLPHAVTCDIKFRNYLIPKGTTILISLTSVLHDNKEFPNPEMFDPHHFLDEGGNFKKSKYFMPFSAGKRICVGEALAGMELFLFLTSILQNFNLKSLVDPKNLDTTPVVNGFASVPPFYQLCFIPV
Chain of Metabotropic glutamate receptor 4 (Homo sapiens) (Q14833 whole entry): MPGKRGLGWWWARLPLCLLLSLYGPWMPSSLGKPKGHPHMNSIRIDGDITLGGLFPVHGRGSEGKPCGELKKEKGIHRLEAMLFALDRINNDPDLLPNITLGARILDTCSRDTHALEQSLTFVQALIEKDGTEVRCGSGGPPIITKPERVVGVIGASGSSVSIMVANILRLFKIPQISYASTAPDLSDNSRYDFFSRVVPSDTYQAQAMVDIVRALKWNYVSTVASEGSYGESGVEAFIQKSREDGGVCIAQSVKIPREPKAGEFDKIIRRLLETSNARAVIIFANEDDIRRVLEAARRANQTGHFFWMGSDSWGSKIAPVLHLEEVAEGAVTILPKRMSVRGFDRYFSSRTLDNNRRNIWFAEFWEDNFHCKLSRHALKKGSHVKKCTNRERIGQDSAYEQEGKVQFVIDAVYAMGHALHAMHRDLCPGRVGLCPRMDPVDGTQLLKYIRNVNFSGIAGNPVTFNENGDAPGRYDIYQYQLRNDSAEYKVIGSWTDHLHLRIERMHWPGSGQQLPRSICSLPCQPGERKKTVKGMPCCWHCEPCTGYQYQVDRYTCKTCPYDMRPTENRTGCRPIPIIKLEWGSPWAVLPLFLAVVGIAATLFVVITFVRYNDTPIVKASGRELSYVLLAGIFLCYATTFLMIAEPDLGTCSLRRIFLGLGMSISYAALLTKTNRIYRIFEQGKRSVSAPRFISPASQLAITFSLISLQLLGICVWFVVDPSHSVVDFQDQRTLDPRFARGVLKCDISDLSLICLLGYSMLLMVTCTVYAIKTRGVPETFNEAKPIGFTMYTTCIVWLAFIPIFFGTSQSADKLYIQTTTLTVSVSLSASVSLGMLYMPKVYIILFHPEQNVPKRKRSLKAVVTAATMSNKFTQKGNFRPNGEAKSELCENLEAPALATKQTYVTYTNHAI
Chain of Sigma non-opioid intracellular receptor 1 (Homo sapiens) (Q99720 whole entry): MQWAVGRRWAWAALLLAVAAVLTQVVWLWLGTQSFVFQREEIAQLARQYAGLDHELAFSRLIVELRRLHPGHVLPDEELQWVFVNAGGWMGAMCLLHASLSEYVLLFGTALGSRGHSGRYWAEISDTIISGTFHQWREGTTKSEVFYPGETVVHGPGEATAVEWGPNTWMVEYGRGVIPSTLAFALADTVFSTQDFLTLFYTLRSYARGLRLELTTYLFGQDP

Row | %max [1] [%] | IC50 [2] [µM] | Structure (SMILES) | other results
1 | -1.1 | 0.669 | O=C(N1C[C@@H]2CN(c3cnccn3)C[C@@H]2C1)C12CC3CC(CC(C3)C1)C2 | Fu (Plasma): 10.3%
2 | 29.2 | > 10 | CC(C)(C)[C@H]1CC[C@H](C(=O)N2C[C@H]3CN(c4ccccn4)C[C@H]3C2)CC1 | –
3 | 56.6 | > 10 | O=C(N1C[C@@H]2CN(c3nccs3)C[C@@H]2C1)C12CC3CC(CC(C3)C1)C2 | –
4 | 23.2 | > 10 | O=C(N1CCCCCCC1)N1C[C@@H]2CN(c3ccccn3)C[C@@H]2C1 | –
5 | 36.5 | > 10 | O=C(C1CCCCCC1)N1C[C@@H]2CN(c3ccccn3)C[C@@H]2C1 | –
6 | 1.3 | 0.553 | N#Cc1ncccc1N1C[C@H]2CN(C(=O)C34CC5CC(CC(C5)C3)C4)C[C@H]2C1 | Fu (Plasma): 4.5%
7 | 10.3 | > 10 | O=C(N1C[C@@H]2CN(c3ncccn3)C[C@@H]2C1)C12CC3CC(CC(C3)C1)C2 | –
8 | -0.1 | 0.297 | O=C(N1C[C@@H]2CN(c3ccccn3)C[C@@H]2C1)N1CCC2(CCCC2)C1 | IC50 (Cytochrome P450 2D6): > 30 µM; IC50 (Cytochrome P450 1A2): > 30 µM; IC50 (Cytochrome P450 3A4): > 30 µM; IC50 (Cytochrome P450 2C9): > 30 µM; Fu (Plasma): 9%; Fu (Brain): 5.1%; Activity [3]: Active; Activity [4]: Active; IC50 [5]: > 10 µM; Activity [6]: inactive; Activity [7]: inactive; Activity [8]: inactive
9 | 2.3 | 0.093 | O=C(N1C[C@@H]2CN(c3cccc(F)n3)C[C@@H]2C1)C12CC3CC(CC(C3)C1)C2 | Fu (Plasma): 1.2%
10 | 25.5 | > 10 | O=C(N1C[C@@H]2CN(c3ccncn3)C[C@@H]2C1)C12CC3CC(CC(C3)C1)C2 | –
11 | -7.5 | 11.9 | CC1(C)[C@@H]2CN(C(=O)N3C[C@@H]4CN(c5ccccn5)C[C@@H]4C3)C[C@@H]21 | –
12 | – | – | C[C@@H]1CN(c2cccnc2C#N)CCN1C(=O)C12CC3CC(CC(C3)C1)C2 | IC50 (Cytochrome P450 2D6): 12.4 µM; IC50 (Cytochrome P450 1A2): > 30 µM; IC50 (Cytochrome P450 3A4): 7 µM; IC50 (Cytochrome P450 2C9): > 30 µM
13 | -5.8 | – | O=C(N1CC2CCC(C2)C1)N1C[C@@H]2CN(c3ccccn3)C[C@@H]2C1 | –
14 | 58.7 | > 10 | O=C(N1C[C@@H]2CN(c3ccccn3)C[C@@H]2C1)C12C3C4C5C3C1C5C42 (stereo partly drawn) | –
15 | -1.5 | 1.91 | O=C(N1CC2CCCC(C2)C1)N1C[C@@H]2CN(c3ccccn3)C[C@@H]2C1 | –
16 | 2.1 | 1 | O=C(N1C[C@@H]2CN(c3ncccc3F)C[C@@H]2C1)C12CC3CC(CC(C3)C1)C2 | –

Row | %max [1] [%] | IC50 [2] [µM] | Structure (SMILES) | other results
17 | 1.5 | 0.364 | O=C(N1CCC2(CCCCC2)CC1)N1C[C@@H]2CN(c3ccccn3)C[C@@H]2C1 | Fu (Plasma): 1.5%
18 | 0.7 | 0.769 | O=C(N1CCC2(CCCC2)CC1)N1C[C@@H]2CN(c3ccccn3)C[C@@H]2C1 | –
19 | 36.8 | > 10 | N#Cc1cnccc1N1C[C@H]2CN(C(=O)C34CC5CC(CC(C5)C3)C4)C[C@H]2C1 | –
20 | – | > 30 | CC(C)(C)CC(=O)N1C[C@@H]2CN(c3ccccn3)C[C@@H]2C1 | Activity [9]: inactive
21 | 9.3 | 5.14 | CC1(C(=O)N2C[C@@H]3CN(c4ccccn4)C[C@@H]3C2)CCCCC1 | –
22 | – | > 30 | CC(C)(C)C(=O)N1C[C@@H]2CN(c3ccccn3)C[C@@H]2C1 | –
23 | 37.9 | > 10 | C[C@H]1CC[C@H](C(=O)N2C[C@H]3CN(c4ccccn4)C[C@H]3C2)CC1 | –
24 | 2.2 | 0.085 | O=C(N1C[C@@H]2CN(c3ccccn3)C[C@@H]2C1)C12CC3CC(CC(C3)C1)C2 | IC50 (Cytochrome P450 2D6): 24.3 µM; IC50 (Cytochrome P450 1A2): > 30 µM; IC50 (Cytochrome P450 3A4): 6.2 µM; IC50 (Cytochrome P450 2C9): > 30 µM; Fu (Plasma): 2.9%; Fu (Brain): 2.3%; inhibition (Rattus norvegicus): 52%; inhibition [10]: 95%; inhibition [11]: 90%; inhibition [12]: 60%; IC50 [5]: 3.36 µM; Activity [6]: inactive; Activity [7]: inactive; Activity [8]: inactive; %max [13]: 1.1%
25 | 12.2 | – | N#Cc1cccnc1N1C[C@H]2CN(C(=O)C34CC5CC(CC(C5)C3)C4)C[C@H]2C1 | –
26 | 0 | – | O=C(CC12CC3CC(CC(C3)C1)C2)N1C[C@@H]2CN(c3ccccn3)C[C@@H]2C1 | –
27 | 47.6 | > 10 | O=C(CC1CCCCC1)N1C[C@@H]2CN(c3ccccn3)C[C@@H]2C1 | –
28 | 2.2 | 0.478 | O=C(N1C[C@@H]2CN(c3ccc(F)cn3)C[C@@H]2C1)C12CC3CC(CC(C3)C1)C2 | Fu (Plasma): 1.5%
29 | 57.7 | > 10 | O=C(C1CCCCC1)N1C[C@@H]2CN(c3ccccn3)C[C@@H]2C1 | –
30 | 6.9 | 0.185 | N#Cc1ccccc1N1C[C@H]2CN(C(=O)C34CC5CC(CC(C5)C3)C4)C[C@H]2C1 | Fu (Plasma): 1.4%
31 | 0.1 | 0.833 | N#Cc1ccncc1N1C[C@H]2CN(C(=O)C34CC5CC(CC(C5)C3)C4)C[C@H]2C1 | –
